This is a sample that favours compounds with a hit; in the whole collection about 1.9% have one here.
MIN6 prolif = inducers of beta-cell replication in MIN6 cells. AID 2380. 330,000 tested, 0.29% active. MIN6 cells proliferation, ATPlite luminescence, 48 h; cells starved in 0.2% serum; 100% = growth in 10% serum. proliferation, % at 10 µM;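 active = compounds whose signal lies at least 3.5 SD above the mean of all wells on their plate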
Rce1 inh = yeast Ras-converting enzyme inhibition | AID 2563 | yeast membranes, quenched prenylated peptide cleavage fluorescence | calls only | 290,000 tested, 0.27% active | Q03530;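 active = fall in fluorescence gain of 50% or more versus controls, with final raw signal at or below 3038400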
UCH37 DUB inh = human UCH37 deubiquitinating enzyme inhibition; Q9Y5K5; purified proteasome/UCH37, Ub-AMC cleavage fluorescence; inhibition, % (test concentration not listed); 330,000 tested, 0.33% active; AID 588478;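 active = mean inhibition over replicate wells above about 20%, limit read from the data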
Target sequence (Q9Y5K5 whole entry, looked up): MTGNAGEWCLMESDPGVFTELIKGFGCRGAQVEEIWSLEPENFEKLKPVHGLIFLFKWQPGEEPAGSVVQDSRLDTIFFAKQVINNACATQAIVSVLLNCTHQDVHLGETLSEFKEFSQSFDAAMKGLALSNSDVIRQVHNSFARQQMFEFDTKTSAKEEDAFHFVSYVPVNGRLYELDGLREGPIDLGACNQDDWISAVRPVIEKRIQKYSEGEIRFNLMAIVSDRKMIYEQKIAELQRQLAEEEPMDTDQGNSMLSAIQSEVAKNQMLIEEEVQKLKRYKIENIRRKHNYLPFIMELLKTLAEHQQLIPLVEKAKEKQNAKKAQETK
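Material: human UCH37 enzyme supplied as purified proteasome complex. Measure: % inhibition of Ub-AMC cleavage fluorescence. Medium: pH 7.4 Tris-HCl (50 mM) with ovalbumin, ATP-MgCl2, DTT. Times: 30 min preincubation with enzyme, 25 min cleavage at room temperature. Detection: AMC fluorescence intensity at 355/460 nm.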
NR1D1 modulator = modulates human Rev-erb alpha binding to DNA. P20393. Rev-erbα–FITC-DNA binding, fluorescence polarization, 90 min. activity, % at 10 µM. 370,000 tested, 0.79% active;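 active = activity above about 14%, limit read from the data; passing the limit was not always enough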
PG9 binder = PG9 antibody binding by small molecule; TR-FRET gp120-PG9 antibody binding; inhibition, % at 6.7 µM; 360,000 tested, 0.43% active; AID 624416; in the data active = inhibition above about 8.5%
Yeast superoxide = yeast age-related superoxide inhibition as caloric restriction mimetic; S. cerevisiae aged cells, superoxide DHE fluorescence; active compounds read low; 330,000 tested, 0.18% active; superoxide response (% of plate mean), % at 10 µM;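 active = superoxide response under a set limit, about three screen SD below normal, cut at about 65% in these data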;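 note: yeast aged for seven days with compound at 30 °C before DHE staining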
Rev-erbA confirm = Rev-erb alpha (human) modulation, hit confirmation; 3,000 tested, 61% active; activation, % at 25 µM; Rev-erb alpha FITC-DNA binding, fluorescence polarization, 90 min; shares compounds with NR1D1 modulator; AID 1259319;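 active = activation at or above a set limit, or at least 3 SD above the negative control mean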
RORg DNA counter = RORgamma DNA-binding activity, dose-response counter-screen; AID 1259320; IC50, µM; 910 tested, 8% active; shares compounds with NR1D1 modulator; purified RORgamma protein-FITC-DNA binding, fluorescence polarization;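 active = Compounds whose fitted half-maximal concentration for disrupting protein-DNA binding is below 10 micromolar; the record names Rev-erb in its text, so the target is in doubt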
Large screens that a line does not name were inactive (follow-up assays come after a bar, where shown); ! = not confirmed by another sample.

COc1ccc(NC(=O)Cn2c(=O)n(-c3ccccc3)c(=O)c3sccc32)c(OC)c1	none
CCN(Cc1nc2cc(Cl)ccc2c(=O)[nH]1)C(=O)c1cc2c(s1)CCCCC2	NR1D1 modulator 54 (no result: Rce1 inh, Yeast superoxide) | Rev-erbA confirm 34 | RORg DNA counter inactive
O=c1cc(-c2ccccc2Cl)oc2c(NS(=O)(=O)c3ccccc3C(F)(F)F)ccc(O)c12	none
COc1ccccc1/C=C/C=Nn1c(-c2ccc(F)cc2)n[nH]c1=S	none (no result: MIN6 prolif, Rce1 inh, NR1D1 modulator, PG9 binder, Yeast superoxide)
CC(=O)N1c2ccccc2Oc2cc3ccccc3cc21	none
O=c1c2ccccc2nc(COc2ccccc2)n1N=Cc1c[nH]c2ccccc12	none (no result: MIN6 prolif, Rce1 inh, NR1D1 modulator, PG9 binder, Yeast superoxide)
CC1(c2ccc(OC(F)F)cc2)NC(=O)N(CC(=O)Nc2ccccc2)C1=O (stereo not given)	none
O=C(c1cc([N+](=O)[O-])ccc1N1CCOCC1)N1CCCCC1	none
Cc1ccc(-n2c(N)c(C#N)c(-c3ccccc3)c(C#N)c2=O)cc1	NR1D1 modulator 22 | Rev-erbA confirm 62 | RORg DNA counter inactive
O=c1c2cc(Br)ccc2[nH]c(=S)n1Cc1ccccc1	NR1D1 modulator 39 | Rev-erbA confirm 18
CC1CCCC(NC(=O)CSC2=Nc3ccccc3C3CC=NN23)C1C (stereo not given)	NR1D1 modulator 17 (no result: Rce1 inh) | Rev-erbA confirm inactive
CC(c1nccs1)N(C)c1nc2nonc2nc1NC1CC1 (stereo not given)	none
CC(C)C[C@H]1COc2cc(NCc3ccc(Cl)c(Cl)c3)ccc2S(=O)(=O)N1	NR1D1 modulator 17 (no result: MIN6 prolif, Rce1 inh, UCH37 DUB inh, Yeast superoxide) | Rev-erbA confirm inactive
Cc1cc(=O)[nH]c(NN=Cc2ccc(OC(=O)c3cccnc3)cc2)n1	none (no result: MIN6 prolif, Rce1 inh, NR1D1 modulator, PG9 binder, Yeast superoxide)
CCOC(=O)CCC(=NNC(N)=O)c1ccc(OC)c(Cl)c1	none (no result: MIN6 prolif, Rce1 inh, NR1D1 modulator, PG9 binder, Yeast superoxide)
O=C(NN=Cc1cn(CC(=O)N2CCOCC2)c2ccccc12)c1cccnc1	none (no result: MIN6 prolif, Rce1 inh, NR1D1 modulator, PG9 binder, Yeast superoxide)
O=C(NN=Cc1ccc[nH]1)c1cccnc1	none (no result: MIN6 prolif, Rce1 inh, NR1D1 modulator, PG9 binder, Yeast superoxide)
CCc1ccc([C@@H]2C[C@H]3CN(Cc4ccccc4OC)C(=O)[C@]34CCCN24)cc1	NR1D1 modulator 53 (no result: UCH37 DUB inh) | Rev-erbA confirm inactive
CCOC(=O)c1sc(NC(=O)c2ccc(S(=O)(=O)N(CC)CC)cc2)nc1C	NR1D1 modulator 152 (no result: Rce1 inh) | Rev-erbA confirm 94 | RORg DNA counter inactive
CSc1nc2cc(C)nn2c(-c2ccccc2)c1C#N	NR1D1 modulator 26 | Rev-erbA confirm inactive
Cc1ccc2nc(-c3ccc(NC(=O)CN4C(=O)NC(C)(c5ccc(OC(F)F)cc5)C4=O)cc3)sc2c1 (stereo not given)	Rce1 inh inconclusive, NR1D1 modulator 24 | Rev-erbA confirm inactive
CCOC(=O)c1sc(=NC(=O)c2ccc(OC(C)C)cc2)n(C)c1C	NR1D1 modulator 44 | Rev-erbA confirm 38 | RORg DNA counter 4.4
CCc1ccc(OCC(=O)NN=Cc2ccco2)c([N+](=O)[O-])c1	none (no result: MIN6 prolif, Rce1 inh, NR1D1 modulator, PG9 binder, Yeast superoxide)
CC(=O)c1sc(NN=Cc2ccc(C(C)C)cc2)nc1C	none (no result: MIN6 prolif, Rce1 inh, NR1D1 modulator, PG9 binder, Yeast superoxide)
Cc1cccn2c(=O)c3cc(C(=O)N4COCC4(C)C)n(Cc4ccccc4)c3nc12	NR1D1 modulator 31 | Rev-erbA confirm inactive
COc1ccccc1C(=O)Nc1ccc(S(=O)(=O)N2CCCC2)cc1	none
Cc1ccc2c(c1)S(=O)(=O)c1ccc3ccccc3c1N2	NR1D1 modulator 32 (no result: MIN6 prolif, Rce1 inh, Yeast superoxide) | Rev-erbA confirm 15
CCOc1cc(C=NNS(=O)(=O)c2ccccc2)ccc1OS(=O)(=O)c1ccc(C)cc1	none (no result: MIN6 prolif, Rce1 inh, NR1D1 modulator, PG9 binder, Yeast superoxide)
Cc1ccc2nc(C)cc(NN=Cc3ccccc3O)c2c1	none (no result: MIN6 prolif, Rce1 inh, NR1D1 modulator, PG9 binder, Yeast superoxide)
CCN(CC)C(=O)c1ccc2c(=O)n(Cc3cccc(Br)c3)c(=S)[nH]c2c1	NR1D1 modulator 33 | Rev-erbA confirm inactive
CCn1ccnc1[C@@H]1C[C@H]2CN(Cc3ccccc3OC)C(=O)[C@]23CCCN13	NR1D1 modulator 25 | Rev-erbA confirm inactive
Cc1ccc(-c2nn3c(C)nnc3s2)cc1NC(=O)c1ccc(-c2ccc(Cl)cc2Cl)o1	NR1D1 modulator 124 (no result: Rce1 inh) | Rev-erbA confirm 186 | RORg DNA counter inactive
Cc1ccc2[nH]cc(/C=C/c3cc[n+](C)cc3)c2c1	NR1D1 modulator 232 (no result: UCH37 DUB inh) | Rev-erbA confirm 142 | RORg DNA counter inactive
Cc1c(-c2ccccc2Br)nc2ccccc2c1C(=O)O	none (no result: MIN6 prolif, Rce1 inh, UCH37 DUB inh, Yeast superoxide)
CCOC(=O)c1sc2nc(C)nc(NC3CCC(O)CC3)c2c1C (stereo not given)	NR1D1 modulator 24 | Rev-erbA confirm inactive
CC(=NOC(=O)c1cccc(Cl)c1)c1sc(C)nc1C	none (no result: MIN6 prolif, Rce1 inh, NR1D1 modulator, PG9 binder, Yeast superoxide)

Compound activity: PubChem, several laboratories
